Screening results as filed in PubChem.
INS-1E GSIS act: GLuc luminescence reporter in INS-1E cells, primary screen for activators of glucose-dependent secretion of insulin; INS-1E GLuc reporter insulin secretion, 2-3 h; activation, % at 16.6 µM; 0.61% of 370,000 active;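 active = lowest replicate activation of at least 40%, so every replicate reaches that level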;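 note: 0% = median of neutral control wells and 100% = median of IBMX positive control wells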
miR-122 sensor: miR-122 Renilla sensor signal increase in Huh7, primary screen, miR-122 inhibitor project, cell-based, single point, plate reader; Huh7 miR-122 Renilla luciferase sensor, 48 h; neutral wells = 0, positive control = 100; activation (reporter increase), % at 12.5 µM; 0.3% of 340,000 active;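 active = mean replicate activation score at least 90 and every replicate individually at or above 90; inconclusive = only one of the two criteria met; inactive = neither criterion met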;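 note: higher luciferase means less miR-122 activity so hits act as miR-122 inhibitors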
dFosB activator: activators of delta FosB homodimer, primary screen, biochemical, fluorescence polarization, TAMRA-CDK5 oligo, single point | purified delta FosB; percent of positive-control signal above neutral wells | activation, % at 25 µM | 0.99% of 340,000 active;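 active = mean activation above about 17%, with every replicate also reaching it, limit read from the data, passing the limit was not always enough; inconclusive = only one of the two conditions met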
Rtt109 HAT inh: inhibitors of C. albicans Rtt109/Vps75 HAT, primary screen, biochemical, ThioGlo CoA-SH fluorescence, plate reader | purified Rtt109/Vps75, 4 h | inhibition, % at 34.9 µM | 0.16% of 330,000 active | AID 540336, 2011;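 active = inhibition of at least 50% in every replicate; inconclusive = best replicate reaches 50% inhibition but some replicates fall short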
Target sequence (Q5AAJ8 whole entry, looked up): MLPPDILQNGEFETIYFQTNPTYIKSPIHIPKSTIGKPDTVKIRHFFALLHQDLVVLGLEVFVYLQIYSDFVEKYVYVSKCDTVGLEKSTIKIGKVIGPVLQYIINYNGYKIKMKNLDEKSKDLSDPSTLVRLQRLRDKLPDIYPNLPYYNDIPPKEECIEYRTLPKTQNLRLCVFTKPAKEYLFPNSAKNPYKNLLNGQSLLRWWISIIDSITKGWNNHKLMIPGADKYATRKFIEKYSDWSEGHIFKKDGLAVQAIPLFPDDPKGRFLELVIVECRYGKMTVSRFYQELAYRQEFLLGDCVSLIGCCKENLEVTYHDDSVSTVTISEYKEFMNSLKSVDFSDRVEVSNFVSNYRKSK
Cneo AK release: Cryptococcus neoformans cell lysis inducers, primary screen, AK release luminescence, single concentration; C. neoformans lysis, adenylate kinase release luminescence, 4 h; normalised: neutral wells 0, clomiphene wells 100; lysis activity, % at 15 µM; 0.2% of 360,000 active;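 active = mean lysis activity across replicates of at least 80%, whatever share of replicates individually reach that level; inactive = mean lysis activity below 80%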
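Test system: log-phase Cryptococcus neoformans yeast cells; Quantity: yeast cell density of 5 × 10^6 cells/mL; Buffer or medium: YPD; Doses: single compound concentration per well; Timing: 4 h at 37 °C static, read 1 h later; Measured by: AK luminescence; Read-out basis: lysis from increased AK signal; Control set: Clomiphene as positive control.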
Env fusion inh: inhibitors of HIV-1 Env-driven cell-cell fusion, primary screen, HeLa-JRFL effector, CEM21 target cells, luciferase; 1.1% of 360,000 active; inhibition, % at 12.3 µM; AID 651610, 2012;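 active = mean replicate inhibition score of at least 50 and every replicate individually at or above 50; inconclusive = only one of the two criteria met; inactive = mean below 50 and not all replicates reaching 50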;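 note: 0% = plate neutral controls and 100% = maraviroc near 300 nM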
Active calls of the source: *; ? = inconclusive; nt = not tested or not shown; [ ] = remark or other dose. The list is not random: actives were taken first. Their share in the collection is about 2.4%.

SMILES	INS-1E GSIS act	miR-122 sensor	dFosB activator	Rtt109 HAT inh	Cneo AK release	Env fusion inh
CN1CCc2cccc3c2[C@@H]1Cc1ccc(O)c(O)c1-3	nt	-3	5	60*	-1	nt
CCOC(=O)c1nc2nc(-c3cccs3)cc(C(F)(F)F)n2n1	63*	0	6	-3	1	-7
CN(Cc1ccccc1)C(=S)NC(=O)c1ccc(-c2ccccc2)cc1	40*	22	0	-1	0	33
COc1ccc(C(=O)NCC(=O)OCC(=O)NC(=O)NC2CCCCC2)cc1OC	nt	-5	-7	4	-1	nt
COCc1ccc(CN2CCC(n3nccc3NC(=O)C(OC)c3ccccc3)CC2)o1 (configuration not stated)	8	2	-5	59*	0	-12
CCCCn1c(SCC(=O)NCc2ccco2)nc2c(sc3ccccc32)c1=O	nt	8	-3	-15	0	-32
N#Cc1ccc(S(=O)(=O)N2CCCN(c3nc4ccc(Cl)cc4s3)CC2)cc1	-3	-1	-4	2	-1	55*
COCCNC(=O)C[C@@H]1C[C@@H]2c3cc(NC(=O)COC)ccc3O[C@@H]2[C@@H](CO)O1	5	-1[16.7 µM]	nt	nt	2	-28[16.7 µM]
CN1C(=O)C2(c3ccccc31)N(C)CC(c1ccccc1)C21SC(=S)N(Cc2ccco2)C1=O (configuration not stated)	-22	-19	-6	1	2	80*
CN(C)C(CNC(=O)c1ccc(C(=O)c2ccccc2)cc1)c1ccccc1 (configuration not stated)	-5	-21	-1	54*	3	13
O=C(Nc1ccc(S(=O)(=O)NCc2cccnc2)cc1)c1ccco1	nt	7	-3	-6	4	65*
CCC1CCCCN1S(=O)(=O)c1ccc(NC(=O)c2ccncc2)cc1 (configuration not stated)	-44	-3	-7	-2	4	63*
CCCC(=O)N1CCC2(CC1)CN(C(=O)C1CCOCC1)[C@@H](CO)c1[nH]c3cc(OC)ccc3c12	9	nt	nt	nt	nt	nt
CCC(=O)N(C)C[C@@H]1Oc2cc(C#CC(C)(C)O)ccc2S(=O)(=O)N([C@H](C)CO)C[C@H]1C	19	-4[16.7 µM]	nt	nt	103*	-13[16.7 µM]
Cc1ccc(NC(=O)c2cc(C)nn2-c2ccccc2)cc1	nt	-2	-5	0	7	-8
C[C@H]1CCCCO[C@H](CN(C)C(=O)Nc2cccc3ccccc23)[C@@H](C)CN([C@@H](C)CO)C(=O)c2cc(NS(=O)(=O)c3ccc(F)cc3)ccc2O1	9	-2[16.7 µM]	nt	nt	3	87*[16.7 µM]
CN(C)c1ccnc(Nc2ccccc2)c1C#N	17	1	-2	-3	0	9
CCc1sc(C(=O)Nc2cccc(C(C)=O)c2)cc1C	2	-3	-22	52*	-4	nt
CCCc1cc(=O)n2[nH]cc(-c3ccc(Cl)cc3)c2n1	0	nt	2	-13	9	85*
O=C(CCCc1nc(-c2ccccc2Cl)no1)NC1CCCC1	-7	-2	-6	-6	-6	66*
COc1ccc(NC(=O)CSc2ccc(-c3ccco3)nn2)cc1OC	41*	1	-3	0	3	7
CO[C@H]1CN(C)C(=O)c2cc(NS(=O)(=O)CC(F)(F)F)ccc2OC[C@H](C)N(Cc2cccnc2)C[C@H]1C	-5	nt	nt	nt	0	nt
COc1ccc(NC(=O)Nc2ccc3c(c2)CC(=O)N([C@@H](C)CO)C[C@@H](C)[C@@H](CN(C)C(=O)NC(C)C)O3)cc1	23	101*[16.7 µM]	nt	nt	74	-7[16.7 µM]
O=C(C[C@H]1CC[C@H](NC(=O)c2ccncc2)[C@H](CO)O1)NCc1ccncn1	7	nt	nt	nt	nt	nt
COc1ccc(-c2noc(CN3CCOCC3)n2)cc1OC	-2	-7	-2	6	1	nt
SMILES	INS-1E GSIS act	miR-122 sensor	dFosB activator	Rtt109 HAT inh	Cneo AK release	Env fusion inh
O=C(C[C@@H]1CC[C@H](NC(=O)Nc2cc(F)ccc2F)[C@@H](CO)O1)Nc1ccccc1	-22	nt	nt	nt	0	6[16.7 µM]
O=C(Nc1ccccc1F)N1CC(=O)N2[C@@H](CO)[C@@H](c3ccc(C#Cc4ccccc4)cc3)[C@@H]2C1	-3	nt	nt	nt	nt	nt
COc1ccc(C(=O)Nc2ccc3c(c2)OC[C@@H](C)N(C(=O)C2CC2)C[C@@H](C)[C@H](OC)CN(C)C3=O)cc1	-8	39[16.7 µM]	nt	nt	nt	nt
COc1ccccc1NC(=O)CCNC(=O)Cn1ccc2ccccc2c1=O	-4	-22	4	1	nt	-20
CCC(=O)N(C)C[C@H]1Oc2cc(C#CC(C)(C)O)ccc2S(=O)(=O)N([C@@H](C)CO)C[C@@H]1C	1	2[16.7 µM]	nt	nt	98*	-211[16.7 µM]
COc1ccc(CC(=O)Oc2ccc(C)cc2C)cc1	5	nt	1	1	-1	3
CCCN1C[C@@H](C)[C@H](OC)CN(C)C(=O)c2ccc(NC(=O)c3cccc(F)c3)cc2OC[C@@H]1C	5	nt	nt	nt	115*	nt
O=C(c1ccc(CNS(=O)(=O)c2ccccc2)cc1)N1CCN(Cc2ccccc2)CC1	nt	-1	-6	7	5	79*
CCCC#Cc1ccc2c(c1)[C@H]1[C@H](CCN1S(=O)(=O)c1cn(C)cn1)[C@H](CO)N2	6	nt	nt	nt	nt	nt
CCCCCn1c(C(C)NC(=O)CCC)nc2ccccc21 (configuration not stated)	nt	nt	-8	-7	-3	74*
COc1ccccc1CCNC(=O)CSc1nc(-c2ccco2)cc(C(F)(F)F)n1	-11	1	14	-17	-1	59*
Cc1cc2ccccc2cc1CN1CCOCC1	3	4	2	0	-1	-27
CCc1cccc(NC(=O)CCc2nc3sc4c(c3c(=O)[nH]2)CCCC4)c1	3	5	-11	-3	nt	10
COc1ccc(C(=O)N(Cc2ccccc2)Cc2cc3cc4c(cc3[nH]c2=O)OCCO4)cc1	nt	11	-1	18	3	59*
COc1cc(CN2CC3(CN(C(=O)c4ccc5c(c4)OCO5)C3)c3c(n(C)c4cc(OC)ccc34)[C@H]2CO)cc(OC)c1	-2	nt	nt	nt	nt	nt
Cc1cccc(N2CCN(C(=O)Cn3sc4nc(C)cc(C)c4c3=O)CC2C)c1 (configuration not stated)	nt	-1	9	159*	-3	nt
CCOc1ccc(N2CC(C(=O)Nc3cccc(S(=O)(=O)N4CCCCC4)c3)CC2=O)cc1 (configuration not stated)	-50	nt	-3	6	nt	-4
Cc1noc(C)c1S(=O)(=O)N(C)C[C@@H]1OCCCC[C@@H](C)Oc2ccc(NC(=O)CCCCCC(=O)Nc3ccccc3N)cc2C(=O)N([C@H](C)CO)C[C@@H]1C	-3	10[16.7 µM]	nt	nt	108*	11[16.7 µM]
CC=Cc1ccc2n(c1=O)C[C@H]1[C@H](CO)[C@@H](C(=O)OC)N(CCc3ccccc3)[C@@H]21 (mixture of isomers)	9	nt	nt	nt	-3	60*[16.7 µM]
